# Measured values of several laboratories.
# Protocols differ between the studies behind these lines.
# Target: Casein kinase I isoform delta (CSNK1D, Homo sapiens, UniProt P48730)
# Residues used in one study (P48730 1-294): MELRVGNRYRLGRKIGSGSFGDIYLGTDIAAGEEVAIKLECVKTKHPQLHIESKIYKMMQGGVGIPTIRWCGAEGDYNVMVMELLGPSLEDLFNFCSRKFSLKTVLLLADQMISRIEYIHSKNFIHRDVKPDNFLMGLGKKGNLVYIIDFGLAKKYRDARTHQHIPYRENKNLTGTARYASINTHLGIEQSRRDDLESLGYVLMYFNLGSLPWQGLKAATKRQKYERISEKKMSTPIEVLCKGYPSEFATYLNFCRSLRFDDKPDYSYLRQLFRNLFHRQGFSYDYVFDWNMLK
assay,conditions,endpoint,result,SMILES
binding,1 µM,remaining binding,119%,COc1ccc2oc(-c3ccc4nc(N)oc4c3)c/c(=N\c3ccccc3NC(=O)CCN)c2c1
binding,0.1 µM,remaining binding,100%,C1=C/COCc2cc(ccc2OCCN2CCCC2)Nc2nccc(n2)-c2cccc(c2)COC/1
"cell-free assay, competition with immobilised ligand",25 µM,remaining binding,100%,N#Cc1ccc(NC(=O)Nc2ccccc2)cc1
binding,1 µM,remaining binding,94%,COc1ccc2[nH]c3c4[nH]c5ccc(OC)cc5c4c4c(c3c2c1)C(=O)NC4=O
"enzyme activity, inhibitor",1 µM,inhibition,8%,C=CC(=O)N1CCC([C@@H]2CCNc3c(C(N)=O)c(-c4ccc(Oc5ccccc5)cc4)nn32)CC1
binding,1 µM,remaining binding,99%,Cc1ccc(NC(=O)c2ccnc(C(F)(F)F)c2)cc1-c1cc(OCCO)nc(N2CCOCC2)c1
"enzyme activity, inhibitor",1 µM,activity vs control,105%,CC(C)S(=O)(=O)c1ccc2nccc(Nc3ccc4sc(C5CCCC5)nc4c3)c2c1
"binding, competition with immobilised ligand",0.5 µM,remaining binding,87%,CCCCC(=O)Nc1ccc(-c2ccc3ncn(CCC)c(=O)c3c2)cn1
"binding, SPR",,kon,809000 M⁻¹ s⁻¹,c1cc(-c2cnn3cc(-c4ccc(OCCN5CCCCC5)cc4)cnc23)ccn1
cell-free assay,1 µM,remaining signal,100%,C#Cc1cnc(Nc2ccnc(CO)c2)nc1Nc1ccccc1S(C)(=O)=NC#N (stereo not drawn)
"binding, SPR",,kon,335000 M⁻¹ s⁻¹,c1cc(Nc2cc(C3CC3)n[nH]2)nc(Nc2ccc3nc[nH]c3c2)n1
"enzyme activity, inhibitor",1 µM,inhibition,0%,CO[C@@H]1[C@H](N(C)C(=O)c2ccccc2)C[C@H]2O[C@]1(C)n1c3ccccc3c3c4c(c5c6ccccc6n2c5c31)C(=O)NC4
